Data from ChEMBL document CHEMBL1914364, “3-bromohomofascaplysin A, a fascaplysin analogue from a Fijian Didemnum sp. ascidian” (Bioorg Med Chem, 2011).

Key:
Plasmodium falciparum [1] = assay: Antimalarial activity against chloroquine- and pyrimethamine-resistant Plasmodium falciparum K1; assay type: functional, organism-based
Plasmodium falciparum [2] = assay: Antimalarial activity against chloroquine- and mefloquine-resistant Plasmodium falciparum W2-Mef infected in human O-positive erythrocytes after 48 hrs; assay type: functional, organism-based
Method in brief: (§1)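 Asynchronous W2-Mef cultures kept at 5% hematocrit in RPMI-1640-based malaria medium. Drugs were diluted in ½ log10 steps from 10 μM to 0.33 nM and grown in triplicate for 48 hr. Cells were stained 40 min with Hoechst 33342, thiazole orange, DiIC1-5 and propidium iodide, then read by flow cytometry; DNA/RNA levels assign ring, trophozoite and schizont stages. IC50 is taken from mean parasite counts relative to drug-free control wells.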

Plasmodium falciparum [3] = assay: Antimalarial activity against chloroquine- and mefloquine-resistant Plasmodium falciparum W2-Mef infected in human O-positive erythrocytes assessed as inhibition of ring-stage parasite growth after 48 hrs; assay type: functional, organism-based; method in brief: as §1
Plasmodium falciparum [4] = assay: Antimalarial activity against chloroquine- and mefloquine-resistant Plasmodium falciparum W2-Mef infected in human O-positive erythrocytes assessed as inhibition of trophozoites growth after 48 hrs; assay type: functional, organism-based; method in brief: as §1
Plasmodium falciparum [5] = assay: Antimalarial activity against chloroquine- and mefloquine-resistant Plasmodium falciparum W2-Mef infected in human O-positive erythrocytes assessed as inhibition of schizonts growth after 48 hrs; assay type: functional, organism-based; method in brief: as §1
Plasmodium falciparum [6] = assay: Ratio of IC50 for chloroquine- and mefloquine-resistant Plasmodium falciparum W2-Mef trophozoites to IC50 for chloroquine- and mefloquine-resistant Plasmodium falciparum W2-Mef ring-stage parasite; assay type: functional
Plasmodium falciparum [7] = assay: Ratio of IC50 for chloroquine- and mefloquine-resistant Plasmodium falciparum W2-Mef schizonts to IC50 for chloroquine- and mefloquine-resistant Plasmodium falciparum W2-Mef ring-stage parasite; assay type: functional
L6 = assay: Cytotoxicity against rat L6 cells; assay type: cell-based
[8] = Ratio of MIC for rat L6 cells to MIC for Plasmodium falciparum

Row | SMILES | IC50 (Plasmodium falciparum [1]) | IC50 (Plasmodium falciparum [2]) | IC50 (Plasmodium falciparum [3]) | IC50 (Plasmodium falciparum [4]) | IC50 (Plasmodium falciparum [5]) | Ratio IC50 (Plasmodium falciparum [6]) | Ratio IC50 (Plasmodium falciparum [7]) | Activity (L6) | Ratio [8]
1 | CC(=O)C[C@]1(O)c2ccccc2-[n+]2ccc3c([nH]c4ccccc43)c21.[Cl-] [HOMOFASCAPLYSINE A] | 38 nM | 105 nM | 0.55 nM | 252 nM | 94 nM | 450 | 170 | 1.1 µg/mL | 50
2 | CC(=O)C[C@]1(O)c2ccc(Br)cc2-[n+]2ccc3c([nH]c4ccccc43)c21 |  | 805 nM | 574 nM | 1190 nM | 765 nM |  |  |  | 
3 | C[C@@H]1CC[C@H]2[C@@H](C)C(=O)O[C@@H]3O[C@@]4(C)CC[C@@H]1[C@]32OO4 [ARTEMISININ] |  | 6.25 nM | 5.92 nM | 6.46 nM | 5.91 nM |  |  |  | 
4 | O=C1c2ccccc2-[n+]2ccc3c([nH]c4ccccc43)c21.[Cl-] [FASCAPLYSIN CHLORIDE] | 160 nM | 48.2 nM | 7.82 nM | 401 nM | 65.2 nM |  |  | 2.5 µg/mL | 50
